NPY Y2 blocker = antagonists of human neuropeptide Y receptor Y2; AID 793; P49146; actives 0.99% (n = 140,000); inhibition, % at 2.7 µM; NPY-Y2 expressing cells, antagonist mode; in the data active means inhibition above about 17%
Target sequence (P49146 whole entry, looked up): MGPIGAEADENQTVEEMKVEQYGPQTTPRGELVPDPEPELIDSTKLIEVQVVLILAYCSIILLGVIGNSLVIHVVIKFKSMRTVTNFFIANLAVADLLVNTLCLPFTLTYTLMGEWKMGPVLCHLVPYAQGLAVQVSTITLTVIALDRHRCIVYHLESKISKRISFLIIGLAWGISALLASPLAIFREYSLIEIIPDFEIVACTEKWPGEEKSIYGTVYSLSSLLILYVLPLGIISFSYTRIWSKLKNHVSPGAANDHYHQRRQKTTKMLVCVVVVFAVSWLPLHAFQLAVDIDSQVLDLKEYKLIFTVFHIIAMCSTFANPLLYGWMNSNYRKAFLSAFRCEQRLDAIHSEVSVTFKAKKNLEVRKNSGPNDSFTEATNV
NPY Y1 blocker = NPY-Y1 (human) receptor antagonism; HEK293-CNG Y1 cells, membrane potential fluorescence; NPY at EC95, then isoproterenol; P25929; inhibition, % at 3.6 µM; actives 1% (n = 200,000);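 active means inhibition above the campaign mean inhibition of all tested compounds plus 3 SD, cut at about 20% in these data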
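Material: HEK293 cells co-expressing NPY Y1 receptor and cyclic-nucleotide gated channel. Timing: compound incubation 1 h at room temperature, readout 45 min post-stimulation. Signal: fluorescence, membrane potential probe.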
NPY2 pot ag = potentiates or activates human NPY-Y2 receptor. P49146. cells expressing NPY-Y2, potentiator/agonist read-out. activation, % at 3.6 µM. actives 0.45% (n = 220,000). AID 1359; in the data active means activation above about 27%;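 further: cells stimulated with NPY near EC25 plus isoproterenol at EC100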
NPY-Y1 PAM-ag = potentiators or agonists of human neuropeptide Y receptor Y1; AID 1304; actives 0.37% (n = 220,000); activation, % at 3.6 µM; P25929; NPY-Y1 expressing cells, potentiator/agonist activation; in the data active means activation above about 33%, passing the limit was not always enough;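 further: cells stimulated with NPY at EC10 then isoproterenol at EC100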
NPY1 antag ctr = antagonizes human NPY-Y1, counter-screen to NPY-Y2 antagonists; actives 19% (n = 710); inhibition, % at 3.6 µM; cell-based NPY-Y1 antagonism counterscreen; shares compounds with NPY Y2 blocker; in the data active means inhibition above about 20%;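 further: cells challenged with NPY then isoproterenol with cAMP sensed through a CNG channel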
NPY2 antag conf = confirmation of human neuropeptide Y receptor Y2 antagonists | shares compounds with NPY Y2 blocker | HEK293 NPY-Y2 CNG channel, membrane potential fluorescence | inhibition, % at 2.8 µM | actives 32% (n = 710);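 active means mean inhibition of triplicate wells above the hit cutoff set in the primary screen, cut at about 17% in these data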
Numbers stand for hits; – = inactive; · = no result shown. Shown are actives, neighbours in structure and some others; about 1.8% of the full set was active somewhere.

SMILES	NPY Y2 blocker	NPY Y1 blocker	NPY2 pot ag	NPY-Y1 PAM-ag	NPY1 antag ctr	NPY2 antag conf
Cc1ccc(-c2nn3c(C)nnc3c3ccccc23)cc1S(=O)(=O)NC(C)c1ccccc1 (stereo not given)	17.6	–	–	–	–	19.1
O=C1C2CC=C(Cl)CC2C(=O)N1CC1Cc2ccccc2CO1 (stereo not given)	28	–	–	–	–	23
O=C(COc1ccc(Cl)cc1Cl)N/N=C/CCc1ccccc1	21	–	–	–	–	–
Cc1ccc(SCc2[nH]nc3c2C(c2cccnc2)C(C#N)=C(N)O3)cc1 (stereo not given)	18	–	–	–	93	81
COC(=O)c1nn(-c2ccccc2)nc1-c1nn(-c2ccccc2)nc1C(=O)OC	–	–	–	–	·	·
CN(C(=O)c1ccccn1)C1(C(=O)NC2CCCCC2)CCCCC1	–	–	–	–	·	·
CC(C)N(C(=O)CSc1nc2ccccc2n1Cc1ccccc1F)C(C)C	17	–	–	–	–	–
COC(=O)CNC(=O)C12CC3CC(C1)CC(c1ccc(C)cc1)(C3)C2	·	–	–	–	·	·
Cc1nc2ccc(F)cc2cc1C(=O)Nc1ccc(Cl)c(Cl)c1	23.1	–	–	–	–	31.4
Cc1ccc(NC(=S)NCc2ccc3c(c2)OCO3)cc1C	18	–	–	–	–	18
O=S(=O)(Nc1nc2ccccc2[nH]1)c1ccc2ccccc2c1	19	–	–	–	–	–
Cc1cc(C(=O)CSc2nnc(-c3cccs3)o2)c(C)n1-c1ccccc1	20	–	–	–	–	–
N=c1c(C(=O)NCc2ccccc2)cc2c(=O)n3ccccc3nc2n1Cc1ccco1	23	–	–	–	–	–
c1ccc(Cc2nnc(-c3ccccc3)o2)cc1	135	–	–	–	–	19
CCN(c1ccc(NC(=O)COC(=O)c2ccc(S(=O)(=O)N3CCCC3)cc2)cc1)C(C)C	–	–	–	–	·	·
CCCCC(=O)NC1(C(F)(F)F)NC(=O)N(C)C1=O (stereo not given)	·	·	–	–	·	·
CCOc1ccc(NC(=S)N2CCC(C(O)(c3ccccc3)c3ccccc3)CC2)cc1	54	–	–	–	–	94
O=C(NC1CCCC1)C(=O)N(c1ccccc1F)C(C(=O)NCC1CCCO1)c1cccs1 (stereo not given)	·	–	–	–	·	·
Oc1ccccc1CNc1ccc(Br)cn1	151	–	–	–	26	52
O=C(COC(=O)CNC(=O)c1ccco1)NCc1ccc(F)cc1	·	–	–	–	·	·
CC(=O)NC1(c2ccccc2)CCN(c2nc(C)cc(C)n2)CC1	49	–	–	–	35	35
CCC(=O)Nc1ccc(/C(C)=N\NS(=O)(=O)c2ccc(C)cc2)cc1	–	–	–	–	·	·
CCN1CCN(c2ccc(S(=O)(=O)N3CCCCC3)cc2NC(=O)c2ccc(F)cc2)CC1	18	–	–	–	–	–
Cc1ccc(CS(=O)(=O)c2ccc(C(=O)N3CCCCC3)cc2[N+](=O)[O-])cc1	·	–	–	–	·	·
O=C(OCC1CC(c2ccccc2)=NO1)c1ccc(Br)cc1 (stereo not given)	18	–	–	–	–	–
SMILES	NPY Y2 blocker	NPY Y1 blocker	NPY2 pot ag	NPY-Y1 PAM-ag	NPY1 antag ctr	NPY2 antag conf
Cc1c(C(=O)NCc2ccc3c(c2)OCO3)oc2ccc(Br)cc12	22.2	–	–	–	–	–
Cc1ccc(CS/C(Nc2ccccc2C)=C(\C#N)C(=O)NCc2ccco2)c(C)c1	–	–	–	–	·	·
COc1cc(Cl)cc2c1Sc1ccccc1/C2=C/CCN(C)C	–	–	–	–	·	·
COc1ccccc1OCCCOc1ccc(C)cc1Br	–	–	–	–	·	·
CCCn1c(=O)c2ccccc2n2c(SCc3cc(=O)oc4ccc5ccccc5c34)nnc12	–	–	–	–	·	·
O=C(CN1C2=NCCCN2c2ccccc21)c1ccc(Cl)cc1Cl	–	–	–	–	·	·
Cc1cc(SCC(=O)c2cc(C)n(C)c2C)nc2ccccc12	–	–	–	–	·	·
Cc1ccc(OCc2nnc(SCC(=O)c3ccccc3)n2Cc2ccco2)cc1	–	–	–	–	·	·
CCCCn1c(-c2nonc2N)nc2ccccc21	–	–	–	–	·	·
O=C(CCN1CCCCCC1)c1ccccc1	–	–	–	–	·	·
CCN(CC)S(=O)(=O)c1ccc(/C=C/C(=O)Nc2ccc(Br)cc2F)cc1	17	–	–	–	29	17
Cc1noc(C)c1CSc1nnnn1-c1ccc(Cl)cc1	–	–	–	–	·	·

Screening results: PubChem BioAssay, The Scripps Research Institute Molecular Screening Center
